What was measured:
Jurkat cells [1] = assay: LDH release cytotoxicity; type: cell-based, human; conditions: 10 μM, 37 °C; for Cytotoxicity by LDH release (in words): 10 min or 60 min
How it was run: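 Jurkat cells exposed to 10 μM lipopeptide at 37 °C for 10 or 60 min, then the plate was centrifuged at 250 × g for 4 min. Released LDH in the supernatant was read using tetrazolium substrate (RT, 30 min, dark) at 490 nm. Controls were spontaneous release, lysis-solution maximum, volume correction and medium background. % cytotoxicity = (experimental − spontaneous)/(maximum − spontaneous) × 100. Triplicate.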

Jurkat cells [2] = assay: Cellular uptake of FITC-labelled LPs by flow cytometry; type: cell-based, human; conditions: 10 μM, 10 min, 37 °C

| Compound | Cytotoxicity by LDH release (in words) (Jurkat cells [1]) | Cytotoxicity (LDH release, % of maximum) (Jurkat cells [1]; 60 min, triplicate, mean ± SD) [%] | Signal intensity relative to C14R11 (C14R11 set as 1) (Jurkat cells [2]) [fold] |
| --- | --- | --- | --- |
| CCCCCCCCCCCC(=O)NCCC(=O)N[C@@H](CCCNC(=N)N)C(=O)N[C@@H](CCCNC(=N)N)C(=O)N[C@@H](CCCNC(=N)N)C(=O)N[C@@H](CCCNC(=N)N)C(=O)N[C@@H](CCCNC(=N)N)C(=O)N[C@@H](CCCNC(=N)N)C(=O)N[C@@H](CCCNC(=N)N)C(=O)N[C@@H](CCCCNC(=S)Nc1ccc2c(c1)C(=O)OC21c2ccc(O)cc2Oc2cc(O)ccc21)C(N)=O [C12R7] | didn’t exhibit any significant toxicity | – | – |
| CCCCCCCCCCCCCC(=O)NCCC(=O)N[C@@H](CCCNC(=N)N)C(=O)N[C@@H](CCCNC(=N)N)C(=O)N[C@@H](CCCNC(=N)N)C(=O)N[C@@H](CCCNC(=N)N)C(=O)N[C@@H](CCCNC(=N)N)C(=O)N[C@@H](CCCNC(=N)N)C(=O)N[C@@H](CCCNC(=N)N)C(=O)N[C@@H](CCCCNC(=S)Nc1ccc2c(c1)C(=O)OC21c2ccc(O)cc2Oc2cc(O)ccc21)C(N)=O [C14R7] | didn’t exhibit any significant toxicity | – | – |
| CCCCCCCCCCCCCC(=O)NCCC(=O)N[C@H](CCCNC(=N)N)C(=O)N[C@H](CCCNC(=N)N)C(=O)N[C@H](CCCNC(=N)N)C(=O)N[C@H](CCCNC(=N)N)C(=O)N[C@H](CCCNC(=N)N)C(=O)N[C@H](CCCNC(=N)N)C(=O)N[C@H](CCCNC(=N)N)C(=O)N[C@H](CCCNC(=N)N)C(=O)N[C@H](CCCNC(=N)N)C(=O)N[C@H](CCCNC(=N)N)C(=O)N[C@H](CCCNC(=N)N)C(=O)N[C@@H](CCCCNC(=S)Nc1ccc2c(c1)C(=O)OC21c2ccc(O)cc2Oc2cc(O)ccc21)C(N)=O [C14dR11] | – | 5.97 ± 0.9 | 5 |
| CCCCCCCCCCCCCCCC(=O)NCCC(=O)N[C@@H](CCCNC(=N)N)C(=O)N[C@@H](CCCNC(=N)N)C(=O)N[C@@H](CCCNC(=N)N)C(=O)N[C@@H](CCCNC(=N)N)C(=O)N[C@@H](CCCNC(=N)N)C(=O)N[C@@H](CCCNC(=N)N)C(=O)N[C@@H](CCCNC(=N)N)C(=O)N[C@@H](CCCCNC(=S)Nc1ccc2c(c1)C(=O)OC21c2ccc(O)cc2Oc2cc(O)ccc21)C(N)=O [C16R7] | didn’t exhibit any significant toxicity | – | – |

Reference: PMC3156442 (Molecular bioSystems, 2010)
